Test results: ChEMBL document CHEMBL4613265, “Novel Human Neutral Sphingomyelinase 2 Inhibitors as Potential Therapeutics for Alzheimer's Disease” (J Med Chem, 2020)
Activity calls are given as the source filed them. The calls are words filed in the database; no cut-off is given here.

What was measured:
[1] = Cmax in 5XFAD transgenic B6SJLF1/J mouse plasma at 10 mg/kg, ip by LC-MS/MS analysis; type: ADME, organism-based; parameters: dose 10 mg/kg, route intraperitoneal
Summary of the method: (§1)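 Hemizygous 5XFAD mice aged 11 months received one terminal ip dose of 10 mg/kg in NMP–Tween 80–saline (2.5:5:92.5 v/v/v). […] Extraction by acetonitrile protein precipitation with losartan as internal standard, then LC–MS/MS. Noncompartmental analysis: Cmax and Tmax observed; AUC to 6 h by log–linear trapezoidal rule.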

[2] = Cmax in 5XFAD transgenic B6SJLF1/J mouse brain at 10 mg/kg, ip by LC-MS/MS analysis; type: ADME, organism-based; parameters: dose 10 mg/kg, route intraperitoneal; summary of the method: as §1
[3] = Tmax in 5XFAD transgenic B6SJLF1/J mouse plasma at 10 mg/kg, ip by LC-MS/MS analysis; type: ADME, organism-based; summary of the method: as §1
[4] = Tmax in 5XFAD transgenic B6SJLF1/J mouse brain at 10 mg/kg, ip by LC-MS/MS analysis; type: ADME, organism-based; summary of the method: as §1
[5] = AUClast in 5XFAD transgenic B6SJLF1/J mouse plasma at 10 mg/kg, ip by LC-MS/MS analysis; type: ADME, organism-based; summary of the method: as §1
[6] = AUClast in 5XFAD transgenic B6SJLF1/J mouse brain at 10 mg/kg, ip by LC-MS/MS analysis; type: ADME, organism-based; summary of the method: as §1
[7] = target: Phosphatidylinositol 4-kinase beta (Homo sapiens, UniProt Q9UBF8); experiment: Inhibition of PI4K3beta (unknown origin)
Chain of Phosphatidylinositol 4-kinase beta (Q9UBF8 whole entry): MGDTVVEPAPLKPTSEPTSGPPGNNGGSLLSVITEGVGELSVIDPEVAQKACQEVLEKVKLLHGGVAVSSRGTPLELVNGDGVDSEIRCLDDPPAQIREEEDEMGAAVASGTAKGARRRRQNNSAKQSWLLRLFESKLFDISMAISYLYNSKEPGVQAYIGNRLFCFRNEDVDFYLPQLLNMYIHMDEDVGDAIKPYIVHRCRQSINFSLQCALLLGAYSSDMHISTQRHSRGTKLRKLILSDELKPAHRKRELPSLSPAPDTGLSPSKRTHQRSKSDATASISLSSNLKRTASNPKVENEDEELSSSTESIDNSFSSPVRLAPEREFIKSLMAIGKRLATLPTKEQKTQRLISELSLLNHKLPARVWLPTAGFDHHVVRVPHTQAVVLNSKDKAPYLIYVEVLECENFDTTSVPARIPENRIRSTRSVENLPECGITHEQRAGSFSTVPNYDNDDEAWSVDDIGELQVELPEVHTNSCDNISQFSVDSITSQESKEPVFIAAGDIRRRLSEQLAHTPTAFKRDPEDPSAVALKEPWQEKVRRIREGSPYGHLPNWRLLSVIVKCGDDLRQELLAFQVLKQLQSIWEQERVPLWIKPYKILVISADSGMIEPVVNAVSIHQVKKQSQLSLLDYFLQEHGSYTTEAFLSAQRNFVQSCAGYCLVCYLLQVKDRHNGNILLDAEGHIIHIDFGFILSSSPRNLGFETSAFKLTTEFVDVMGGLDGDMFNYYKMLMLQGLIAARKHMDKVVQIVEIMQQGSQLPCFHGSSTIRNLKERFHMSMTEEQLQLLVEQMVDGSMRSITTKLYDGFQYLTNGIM

[8] = target: Phosphatidylinositol 4-kinase alpha (Homo sapiens) (UniProt P42356); experiment: Inhibition of PI4K3alpha (unknown origin)
Chain of Phosphatidylinositol 4-kinase alpha (Homo sapiens) (P42356 whole entry, looked up): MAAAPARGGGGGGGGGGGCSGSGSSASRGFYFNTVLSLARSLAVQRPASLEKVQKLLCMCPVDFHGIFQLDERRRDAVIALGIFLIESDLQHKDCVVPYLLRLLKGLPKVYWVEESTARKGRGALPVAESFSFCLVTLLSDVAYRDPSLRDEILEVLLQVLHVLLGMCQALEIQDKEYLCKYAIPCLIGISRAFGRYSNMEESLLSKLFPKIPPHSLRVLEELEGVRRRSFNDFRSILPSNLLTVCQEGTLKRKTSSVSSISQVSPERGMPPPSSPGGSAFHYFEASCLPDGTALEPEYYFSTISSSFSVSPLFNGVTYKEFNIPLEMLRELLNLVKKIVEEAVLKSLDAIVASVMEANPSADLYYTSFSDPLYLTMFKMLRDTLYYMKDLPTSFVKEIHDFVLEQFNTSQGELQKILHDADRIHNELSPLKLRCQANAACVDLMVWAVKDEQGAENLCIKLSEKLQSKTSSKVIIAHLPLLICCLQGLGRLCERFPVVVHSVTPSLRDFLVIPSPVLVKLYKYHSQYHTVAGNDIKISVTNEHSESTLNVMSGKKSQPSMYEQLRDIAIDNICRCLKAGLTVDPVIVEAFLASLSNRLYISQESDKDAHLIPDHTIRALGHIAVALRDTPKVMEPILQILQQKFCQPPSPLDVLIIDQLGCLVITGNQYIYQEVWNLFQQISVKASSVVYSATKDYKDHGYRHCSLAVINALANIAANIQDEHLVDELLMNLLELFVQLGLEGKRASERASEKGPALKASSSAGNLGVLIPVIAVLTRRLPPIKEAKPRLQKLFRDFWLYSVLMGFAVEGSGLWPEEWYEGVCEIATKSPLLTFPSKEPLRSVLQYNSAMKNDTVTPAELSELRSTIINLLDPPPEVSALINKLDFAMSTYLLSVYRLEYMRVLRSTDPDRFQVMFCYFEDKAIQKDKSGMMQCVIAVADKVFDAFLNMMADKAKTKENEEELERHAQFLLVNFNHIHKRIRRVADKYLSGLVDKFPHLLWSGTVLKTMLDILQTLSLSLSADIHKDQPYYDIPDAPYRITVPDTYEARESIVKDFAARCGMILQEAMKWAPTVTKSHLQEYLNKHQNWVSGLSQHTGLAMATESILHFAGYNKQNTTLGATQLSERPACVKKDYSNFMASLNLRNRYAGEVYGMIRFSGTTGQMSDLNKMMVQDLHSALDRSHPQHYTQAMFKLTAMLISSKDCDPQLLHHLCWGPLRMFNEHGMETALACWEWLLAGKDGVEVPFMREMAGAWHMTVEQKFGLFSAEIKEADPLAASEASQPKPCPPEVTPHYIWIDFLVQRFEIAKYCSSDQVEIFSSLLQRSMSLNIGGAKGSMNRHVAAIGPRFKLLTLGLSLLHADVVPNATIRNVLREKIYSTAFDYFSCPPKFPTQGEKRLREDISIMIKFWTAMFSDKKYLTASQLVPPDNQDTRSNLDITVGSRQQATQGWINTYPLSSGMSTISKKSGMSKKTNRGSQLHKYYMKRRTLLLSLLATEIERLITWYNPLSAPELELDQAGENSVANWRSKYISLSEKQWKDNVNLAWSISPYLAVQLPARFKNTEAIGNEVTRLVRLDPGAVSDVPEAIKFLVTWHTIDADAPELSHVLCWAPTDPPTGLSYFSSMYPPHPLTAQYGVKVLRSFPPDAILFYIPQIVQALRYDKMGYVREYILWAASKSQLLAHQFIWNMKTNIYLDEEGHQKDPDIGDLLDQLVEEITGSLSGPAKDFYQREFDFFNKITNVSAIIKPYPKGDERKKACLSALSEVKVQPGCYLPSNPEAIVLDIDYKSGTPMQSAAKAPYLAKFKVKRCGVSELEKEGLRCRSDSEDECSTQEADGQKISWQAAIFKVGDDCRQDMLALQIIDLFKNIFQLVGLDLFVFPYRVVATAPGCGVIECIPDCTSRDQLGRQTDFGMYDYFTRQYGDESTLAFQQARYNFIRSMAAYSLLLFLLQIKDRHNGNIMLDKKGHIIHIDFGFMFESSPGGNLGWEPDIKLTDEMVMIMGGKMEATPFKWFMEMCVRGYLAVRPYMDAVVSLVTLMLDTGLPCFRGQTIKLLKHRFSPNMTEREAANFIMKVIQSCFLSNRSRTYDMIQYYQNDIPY

[9] = tested on: Mus musculus; experiment: Suppression of cognitive dysfunction in 5XFAD transgenic B6SJLF1/J mouse model of Alzheimer's disease assessed as body weight gain at 10 mg/kg, ip administered daily for 5 months measured during compound dosing; type: functional, organism-based
Summary of the method: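 Male and female hemizygous 5XFAD and WT littermates were dosed from age 3 months with 10 mg/kg ip daily or vehicle (5% DMSO, 5% Tween 80, 90% PBS), n = 13–16. Body weight was followed to study day 150 (8 months). Groups were compared by two-way ANOVA.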

[10] = tested on: Mus musculus; experiment: Suppression of cognitive dysfunction in 5XFAD transgenic B6SJLF1/J mouse model of Alzheimer's disease assessed as increase in freezing behavior response to 1000 Hz tone conditioned stimulus at 10 mg/kg, ip administered daily for 5 months measured during 120 secs of testing by contextual fear conditioning assay; type: functional, organism-based
Summary of the method: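 Dosed daily ip at 10 mg/kg (vehicle 5% DMSO/5% Tween 80/90% PBS) from 3 months, n = 13–16, then tested at 8 months. Day 1: 240 s in chamber with two pairings of a 30 s 1000 Hz tone and a 2 s 0.5 mA footshock, at 120 and 180 s. Day 2: contextual test, 300 s in same chamber. Day 3: novel box for 240 s with tone during last 120 s. Read-out: freezing.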

[11] = tested on: Cytochrome P450; experiment: Drug metabolism in human liver microsomes assessed as CYP450-mediated O-demethylated metabolite formation at 1 uM measured after 60 mins in presence of NADPH generating system by LC-MS/MS analysis; type: ADME; settings: 1 h
[12] = Drug metabolism in mouse liver microsomes assessed as CYP450-mediated O-dealkylation at 1 uM measured after 60 mins in presence of NADPH generating system by LC-MS/MS analysis; type: ADME; settings: 1 h
Summary of the method: (§2)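 Mouse or human liver microsomes at 0.2 mg/mL, compound at 1 μM final. Controls run without cofactors. Quenched at 60 min with cold acetonitrile containing internal standard; read as % remaining.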

[13] = tested on: Cytochrome P450; experiment: Drug metabolism in human liver microsomes assessed as CYP450-mediated O-dealkylation at 1 uM measured after 60 mins in presence of NADPH generating system by LC-MS/MS analysis; type: ADME; settings: 1 h; summary of the method: as §2
[14] = tested on: HepG2; experiment: Cytotoxicity against human HepG2 cells by XTT assay; type: cell-based
[15] = tested on: HL-60; experiment: Cytotoxicity against human HL60 cells by XTT assay; type: cell-based
[16] = tested on: HeLa S3; experiment: Cytotoxicity against human HeLaS3 cells by XTT assay; type: cell-based
[17] = tested on: CCRF-CEM; experiment: Cytotoxicity against human CCRF-CEM cells by XTT assay; type: cell-based
[18] = target: T1, Sphingomyelin phosphodiesterase 3 (Homo sapiens, UniProt Q9NY59); experiment: Inhibition of human recombinant full-length nSMase expressed in HEK293 cells using sphingomyelin as substrate measured after 1 hr by alkaline phosphatase, choline oxidase and horseradish peroxidase dependent H2O2 detection-coupled amplex reagent based fluorescence assay
T1 sequence (Q9NY59 whole entry): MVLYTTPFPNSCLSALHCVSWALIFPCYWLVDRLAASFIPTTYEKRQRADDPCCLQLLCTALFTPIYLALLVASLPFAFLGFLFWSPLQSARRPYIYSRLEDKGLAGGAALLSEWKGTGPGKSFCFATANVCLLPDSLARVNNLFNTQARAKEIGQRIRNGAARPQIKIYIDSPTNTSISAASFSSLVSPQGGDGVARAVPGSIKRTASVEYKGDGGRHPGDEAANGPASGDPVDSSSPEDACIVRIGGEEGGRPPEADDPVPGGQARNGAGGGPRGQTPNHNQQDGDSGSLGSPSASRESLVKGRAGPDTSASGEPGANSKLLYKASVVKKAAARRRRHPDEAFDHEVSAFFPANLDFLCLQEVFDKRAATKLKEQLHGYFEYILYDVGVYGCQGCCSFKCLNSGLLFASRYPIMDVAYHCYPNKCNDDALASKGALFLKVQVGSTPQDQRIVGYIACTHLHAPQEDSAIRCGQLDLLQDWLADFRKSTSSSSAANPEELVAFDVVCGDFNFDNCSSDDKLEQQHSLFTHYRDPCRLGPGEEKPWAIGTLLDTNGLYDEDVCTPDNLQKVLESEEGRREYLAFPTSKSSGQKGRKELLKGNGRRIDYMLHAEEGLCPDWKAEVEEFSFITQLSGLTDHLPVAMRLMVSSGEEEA

[19] = Stability in mouse liver microsomes assessed as parent compound remaining at 1 uM measured after 60 mins in absence of NADPH by LC-MS/MS analysis; type: ADME, Microsome; settings: liver microsomes, read-out: Stability
Summary of the method: (§3)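 Cofactor-free control for cofactor-independent degradation. Mouse or human liver microsomes at 0.2 mg/mL, 1 μM compound (final), 100 mM potassium phosphate at pH 7.4, no NADPH regenerating system. Adding microsomes started the reaction; run in triplicate. Sampled at 60 min and quenched with three volumes of ice-cold acetonitrile spiked with internal standard.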

[20] = Stability in human liver microsomes assessed as parent compound remaining at 1 uM measured after 60 mins in absence of NADPH by LC-MS/MS analysis; type: ADME, Microsome; settings: liver microsomes, read-out: Stability; summary of the method: as §3
[21] = Stability in mouse liver microsomes assessed as CYP450-mediated metabolism by measuring parent compound remaining at 1 uM measured after 60 mins in presence of NADPH generating system by LC-MS/MS analysis; type: ADME; settings: 1 h
Summary of the method: (§4)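 Liver microsomes from mouse or human, 0.2 mg/mL, with 1 μM compound (final) in 100 mM potassium phosphate at pH 7.4. Adding microsomes started the reaction; triplicates. After 60 min, quenched with 3 volumes of ice-cold acetonitrile containing internal standard.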

[22] = tested on: Cytochrome P450; experiment: Stability in human liver microsomes assessed as CYP450-mediated metabolism by measuring parent compound remaining at 1 uM measured after 60 mins in presence of NADPH generating system by LC-MS/MS analysis; type: ADME; settings: 1 h; summary of the method: as §4

Work on COc1ccc(-c2c(C)nc3c(N4CC[C@@H](NC(=O)Oc5ccccc5)C4)cc(C)nn23)cc1OC yielded a Cmax [1] of 7.7 µM, a Cmax [2] of 3.89 µM and a Tmax [3] of 15 min. For the same molecule, the Tmax [4] was 30 min, the AUC(0-t) [5] was 22.1 µM·h and the AUC(0-t) [6] was 13 µM·h. The IC50 [7] was greater than 10 µM, the inhibition [8] was “inactive” and the Activity [9] was “Active”. For the same molecule, the Activity [10] was “Active”, the Drug metabolism [11] was “Metabolite_Detected” and the Drug metabolism [12] was “Metabolite_Detected”. The Drug metabolism [13] was “Metabolite_Detected”, the Activity [14] was “Non-Toxic” and the Activity [15] was “Non-Toxic”. For the same molecule, the Activity [16] was “Non-Toxic” and the Activity [17] was “Non-Toxic”.

In the case of COc1ccc(-c2scc3c(N4CC[C@@H](NC(C)=O)C4)nc(C)nc23)cc1OC, the IC50 [18] is reported as greater than 100 µM, the remaining at 1 h, 1 µM [19] is reported as greater than 95% and the remaining at 1 h, 1 µM [20] is reported as greater than 95%.

For COc1ccc(-c2c(C)nc3c(NCCNC(C)=O)cc(C)nn23)cc1OC, the IC50 [18] was greater than 10 µM, the inhibition [8] was “inactive” and the Activity [14] was “Non-Toxic”. The Activity [15] was “Non-Toxic”, the Activity [16] was “Non-Toxic” and the Activity [17] was “Non-Toxic”.

Molecule COc1ccc(-c2c(C)nc3c(N4CC[C@@H](NC(C)=O)C4)cc(C)nn23)cc1OC has a remaining at 1 h, 1 µM [19] greater than 95%, a remaining at 1 h, 1 µM [20] greater than 95% and an IC50 [7] greater than 10 µM. The inhibition [8] was “inactive”, the Activity [14] was “Non-Toxic” and the Activity [15] was “Non-Toxic”. The Activity [16] was “Non-Toxic” and the Activity [17] was “Non-Toxic”.

With COc1ccc(-n2c(C)nc3c(N4CC[C@@H](NC(C)=O)C4)nc(C)nc32)cc1OC the IC50 [18] was greater than 100 µM, the Parent compound remaining [21] was 104% and the remaining at 1 h, 1 µM [19] was greater than 95%. The remaining at 1 h, 1 µM [20] was greater than 95%.

In the case of COc1ccc(-c2c(C)nc3c(N4CC[C@H](NC(C)=O)C4)cc(C)nn23)cc1OC, the IC50 [7] is reported as greater than 10 µM, the inhibition [8] is reported as “inactive” and the Activity [14] is reported as “Non-Toxic”. The Activity [15] was “Non-Toxic”, the Activity [16] was “Non-Toxic” and the Activity [17] was “Non-Toxic”.

COc1ccc(-c2c(C)oc3c(N4CC[C@@H](NC(C)=O)C4)cc(C)nc23)cc1OC gave an IC50 [18] greater than 100 µM, a remaining at 1 h, 1 µM [19] greater than 95% and a remaining at 1 h, 1 µM [20] greater than 95%.

COc1ccc(-c2c(C)nc3c(N4CC[C@@H](NS(=O)(=O)C5CC5)C4)cc(C)nn23)cc1OC gave a Parent compound remaining [21] of 95%, a Stability [22] of 111% and a remaining at 1 h, 1 µM [19] greater than 95%. For the same molecule, the remaining at 1 h, 1 µM [20] was greater than 95%.

COc1ccc(-c2c(C)nc3c(N4CC[C@@H](SC(C)=O)C4)cc(C)nn23)cc1OC gave a Parent compound remaining [21] of 8%, a Stability [22] of 11% and a remaining at 1 h, 1 µM [19] greater than 95%. The remaining at 1 h, 1 µM [20] was greater than 95%.

Molecule COc1ccc(-c2cnc3c(N4CC[C@@H](NC(C)=O)C4)ccnn23)cc1OC has a Parent compound remaining [21] of 68%, a Stability [22] of 92% and a remaining at 1 h, 1 µM [19] greater than 95%. The remaining at 1 h, 1 µM [20] was greater than 95%.

Molecule CC(=O)N[C@@H]1CCN(c2cc(C)nn3c(-c4cccs4)c(C)nc23)C1 has a Parent compound remaining [21] of 28%, a Stability [22] of 50% and a remaining at 1 h, 1 µM [19] greater than 95%. For the same molecule, the remaining at 1 h, 1 µM [20] was greater than 95%.

Work on COc1ccc(-c2c(C)nc3c(N4CC[C@@H](NS(=O)(=O)c5ccc(C(C)=O)cc5)C4)cc(C)nn23)cc1OC yielded a Parent compound remaining [21] of 5%, a Stability [22] of 12% and a remaining at 1 h, 1 µM [19] greater than 95%. The remaining at 1 h, 1 µM [20] was greater than 95%.

For COc1ccc(-c2c(C)nc3c(N4CC[C@@H](NS(=O)(=O)c5ccccc5)C4)cc(C)nn23)cc1OC, the Parent compound remaining [21] was 20%, the Stability [22] was 43% and the remaining at 1 h, 1 µM [19] was greater than 95%. For the same molecule, the remaining at 1 h, 1 µM [20] was greater than 95%.

COc1ccc(-c2cnc3c(N4CC[C@@H](NC(C)=O)C4)cc(C)nn23)cc1OC gave a Parent compound remaining [21] of 53%, a Stability [22] of 28% and a remaining at 1 h, 1 µM [19] greater than 95%. For the same molecule, the remaining at 1 h, 1 µM [20] was greater than 95%.
